Screening results from PubChem BioAssay.
Rad51 HR inh = Rad51 (human) homologous recombination inhibition. hRad51 DNA strand exchange, fluorescence dequenching. inhibition, % at 10 µM. 200,000 compounds, 0.085% hits. AID 1385;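 active means inhibition above 40% at the single screening dose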
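Material: human Rad51–ssDNA filaments; Probe or stimulus: labelled 47-mer dsDNA for strand exchange; Doses: single 10 µM dose; Incubation: 37 °C 15-min filament assembly, 30-min compound preincubation, 15-min exchange; Technique: FRET fluorescence dequenching, excitation 485 nm, emission 520 nm; Measure: Fluorescence-based percent inhibition, control- and blank-normalised; Benchmarks: plate control and blank wells.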
ROMK primary = modulators of human ROMK potassium channel; 130,000 compounds, 2% hits; AID 1918; Tet-inducible ROMK, thallium flux fluorescence; actives lie on both sides; P48048; B-score at 10 µM;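 active means signal ratio slope over the read window, or its plate-corrected B-score, at least 3 SD from the plate mean, either direction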;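 further: B-score of the F/F0 ratio slope over 7 to 12 s after thallium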
PKD1 kinase inh = inhibitors of human PKD1 kinase; PKD1 kinase fluorescence polarization assay; 200,000 compounds, 0.056% hits; Q15139; inhibition, % (no concentration beside the values); in the data active means inhibition above about 50%
Target sequence (Q15139 whole entry, looked up): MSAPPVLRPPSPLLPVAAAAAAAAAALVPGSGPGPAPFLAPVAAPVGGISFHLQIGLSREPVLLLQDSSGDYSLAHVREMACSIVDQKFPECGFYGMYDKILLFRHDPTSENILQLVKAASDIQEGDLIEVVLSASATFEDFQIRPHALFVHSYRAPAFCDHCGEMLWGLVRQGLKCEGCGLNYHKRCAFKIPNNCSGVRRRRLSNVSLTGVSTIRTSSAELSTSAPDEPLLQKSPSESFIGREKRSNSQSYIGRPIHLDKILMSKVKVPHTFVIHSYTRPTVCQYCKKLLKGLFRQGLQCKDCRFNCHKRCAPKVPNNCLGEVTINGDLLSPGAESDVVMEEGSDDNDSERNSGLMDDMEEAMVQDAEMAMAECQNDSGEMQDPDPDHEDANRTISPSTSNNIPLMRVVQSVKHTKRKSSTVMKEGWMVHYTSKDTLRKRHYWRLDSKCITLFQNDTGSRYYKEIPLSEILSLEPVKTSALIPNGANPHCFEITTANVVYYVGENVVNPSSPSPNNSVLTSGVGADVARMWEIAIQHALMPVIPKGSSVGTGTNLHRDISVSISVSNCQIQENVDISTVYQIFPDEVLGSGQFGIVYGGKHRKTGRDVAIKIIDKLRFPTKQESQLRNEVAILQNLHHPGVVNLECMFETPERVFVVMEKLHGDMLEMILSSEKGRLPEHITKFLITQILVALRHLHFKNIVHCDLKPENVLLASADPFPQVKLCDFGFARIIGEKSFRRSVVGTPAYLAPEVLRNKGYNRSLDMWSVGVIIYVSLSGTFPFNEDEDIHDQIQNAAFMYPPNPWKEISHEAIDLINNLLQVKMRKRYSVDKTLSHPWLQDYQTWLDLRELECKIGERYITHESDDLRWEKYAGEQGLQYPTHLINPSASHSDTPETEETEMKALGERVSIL
KCC2 mod = KCC2 (human) Cl- transport modulation | Q9H2X9 | KCC2 cells, thallium flux FluoZin-2 fluorescence | B-score of Tl+ flux slope (higher = more flux/activation; lower = inhibition) at 10 µM | 190,000 compounds, 2.2% hits;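 active means thallium flux slope and its plate-corrected score both differing from the plate sample mean at a set confidence after two filtering rounds, in either direction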;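 further: slope of fluorescence scaled to starting intensity during 10 to 20 s after thallium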
KCC2 sec1 = confirmation of human KCC2 transport modulators; normalised thallium flux (F/F0 slope) at 10 µM; shares compounds with KCC2 mod; HEK293-KCC2, thallium flux, FluoZin2 fluorescence; hits give high values; 3,700 compounds, 15% hits;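 active means thallium flux slope above the same plate's solvent-only control mean plus 3 SD; inconclusive means the two replicate wells disagree; inactive means no significant difference from solvent-only control wells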
KCC2 bumet counter = thallium flux despite bumetanide block in KCC2 cells, secondary assay 3; shares compounds with KCC2 mod; HEK293-KCC2 + bumetanide/ouabain, thallium flux FluoZin2; hits give high values; normalized thallium flux at 10 µM; 3,700 compounds, 49% hits; AID 1714;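 active means thallium entry rate above the same plate's blocked-transporter control wells by more than 3 SD; inconclusive means the two repeat wells disagree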;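 further: raw slope of fluorescence over initial fluorescence between 10 and 20 s after thallium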
KCC2 secondary2 = confirmation of human KCC2 transport modulators | 3,700 compounds, 23% hits | shares compounds with KCC2 mod | normalized thallium flux at 10 µM | HEK293-KCC2, thallium flux FluoZin2 fluorescence; actives lie on both sides; F/F0 rise rate, 10–20 s post-thallium;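 active means thallium flux slope more than 3 SD above or below the plate's solvent-only control mean, mostly below; inconclusive means the two repeat wells disagreed; inactive means no significant shift from solvent-only controls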
HEK counter1 = acts in parental HEK cells, KCC2 counter-screen; shares compounds with KCC2 mod; HEK293 parental cells, thallium flux FluoZin2, ouabain; baseline-ratio fluorescence slope, 10–20 s after thallium; thallium flux rate (normalised fluorescence) at 10 µM; 3,700 compounds, 46% hits;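 active means thallium flux rate significantly above the same plate's solvent-only control wells, beyond their mean plus 3 SD; inconclusive means the two replicate wells gave conflicting results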
KCC2 ouabain = KCC2 (human) modulation, ouabain retest; shares compounds with KCC2 mod; HEK293-KCC2, thallium flux FluoZin2 fluorescence; bidirectional: low = inhibitor, high = activator; raw Tl+ flux slope (below DMSO = inhibition, above = activation) at 10 µM; 3,700 compounds, 48% hits; AID 1717;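 active means thallium flux slope beyond 3 SD from same-plate DMSO control mean in most replicates, usually higher, sometimes lower; inconclusive means repeat tests gave conflicting results; inactive means no significant difference from controls in most replicates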;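 further: slope of initial-normalized fluorescence between seconds 10 and 20 after thallium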
HEK293 Tl flux2 = counter-screen for KCC2 modulators: effect in parental HEK293 cells; shares compounds with KCC2 mod; thallium flux FluoZin-2 fluorescence slope; thallium flux slope at 10 µM; 3,700 compounds, 33% hits; AID 1718;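 active means thallium flux slope above the same plate's solvent-control mean plus 3 SD in both duplicate wells; inconclusive means duplicate wells that disagreed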;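 further: run without ouabain in cells lacking the KCC2 cotransporter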
Hits are given with their value; . = inactive; ? = inconclusive; / = no result shown. Shown are actives, neighbours in structure and some others; about 3% of the full set was active somewhere.

SMILES	Rad51 HR inh	ROMK primary	PKD1 kinase inh	KCC2 mod	KCC2 sec1	KCC2 bumet counter	KCC2 secondary2	HEK counter1	KCC2 ouabain	HEK293 Tl flux2
CCC(=Nc1ccc(Cc2ccncc2)cc1)c1c(O)n(C)c(=O)n(C)c1=O	.	.	.	-3.25	.	?	0.0239	.	?	.
Oc1[nH]c2ccc(Br)cc2c1N=NC(=S)NCC1CCCO1 (stereo not drawn)	.	.	/	34.9	0.0138	0.0483	.	?	0.0364	0.0178
CCOC(=O)c1sc(-c2ccc(Cl)cc2Cl)nc1O	.	/	/	9.2	.	0.02	.	0.017	0.026	0.013
CCOC(=O)c1c(N/N=C/c2ccncc2)n[nH]c1C	/	.	.	18	.	.	.	?	.	.
Cc1cccc(N2C(=O)CS/C2=N\NC(=O)c2ccc(Br)cc2)c1C	.	/	.	7.93	.	0.0348	.	0.0229	0.0343	0.0238
Cc1cccc(NC(=O)c2cccc(N3C(=O)C4C5CCC(C5)C4C3=O)c2)c1C (stereo not drawn)	.	.	.	6.2	.	.	.	.	.	.
COc1ccc(C(=O)c2cn[nH]c2-c2cc(Cl)ccc2O)cc1	.	/	.	-5.07	.	.	.	.	.	.
CC(C)CNC(=O)c1cccc(NC(=O)Cc2ccc(Cl)cc2)c1	.	.	.	.	/	/	/	/	/	/
CN1C(=O)/C(=C/c2ccccc2OCc2ccccc2)NC1=S	.	.	.	9.7	.	0.0129	.	0.00983	?	.
O=S(=O)(Nc1ncnc2sc3c(c12)CCC3)c1ccc2ccccc2c1	.	.	.	-3.1	.	0.00562	.	.	.	.
CN1c2ccccc2Oc2nnc(Cl)cc21	.	.	.	.	/	/	/	/	/	/
CC(Sc1nnnn1-c1ccccc1)C(=O)Nc1ccc(Cl)cn1 (stereo not drawn)	.	.	.	-4.4	.	.	0.026	0.006	0.015	?
CC(C)C(O)(C#CCN1CCCCCC1)c1ccccc1 (stereo not drawn)	.	/	.	.	/	/	/	/	/	/
CC(C)(C)NC(=O)C(c1ccncc1)N(Cc1ccco1)C(=O)c1ccc(-c2ccccc2)[nH]1 (stereo not drawn)	.	.	.	-5	.	.	0.024	.	?	.
C/C(=N/OC(=O)c1c(-c2c(Cl)cccc2Cl)noc1C)c1cnccn1	/	.	.	.	/	/	/	/	/	/
S=c1[nH]nc(-c2ccco2)n1/N=C/c1cccc(Cl)c1	/	/	/	9.2	.	0.014	.	0.012	0.022	0.016
O=C(CN(C(=O)c1csnn1)c1cccc2ccccc12)NC1CCCC1	.	.	.	.	/	/	/	/	/	/
COC(=O)/C=C1\N/C(=N\c2nc(C)cc(C)n2)N(c2ccc(Cl)cc2)C1=O	.	/	/	.	/	/	/	/	/	/
O=C(Nc1ccn(Cc2ccccc2F)n1)c1ccc(COc2cc(Cl)ccc2Cl)o1	.	.	.	.	/	/	/	/	/	/
CCOCC(=O)Nc1ccccc1C(=O)O	.	/	.	/	/	/	/	/	/	/
S=c1[nH]nc(Nc2cccc3ccccc23)s1	.	/	/	30	0.0078	0.023	0.017	0.0088	0.016	.
CCOC(=O)c1[nH]c2ccc(Br)cc2c1NC(=O)CCN1CCC(C(=O)OCC)CC1	.	.	.	.	.	.	?	.	.	.
O=C(c1ccc(N2CCCCCC2)c([N+](=O)[O-])c1)N1CCc2ccccc21	.	.	.	-6.7	.	?	0.023	.	.	.
CCOc1ccc(NC(=S)NC(=O)c2ccco2)cc1	/	/	/	184	0.0627	0.183	0.0479	0.109	0.0976	0.0407
Cc1ccc(C)c(-n2c(-c3csc(C)c3C)n[nH]c2=S)c1	/	.	.	.	/	/	/	/	/	/
SMILES	Rad51 HR inh	ROMK primary	PKD1 kinase inh	KCC2 mod	KCC2 sec1	KCC2 bumet counter	KCC2 secondary2	HEK counter1	KCC2 ouabain	HEK293 Tl flux2
Cc1ccc2c(c1)C1CN(C)CCC1N2C(=S)NC(=O)c1ccc(Br)cc1 (stereo not drawn)	.	/	.	133	0.041	0.11	?	0.13	0.085	0.035
O=C(COC(=O)/C=C/c1ccc(F)cc1)Nc1ccccc1-c1ccccc1	/	.	.	.	/	/	/	/	/	/
CC(=O)Nc1ccc(S(=O)(=O)NCC(=O)OCC(=O)N2CCN(c3ccccc3)CC2)cc1	.	.	.	.	/	/	/	/	/	/
O=C(Nc1nnc(N2CCCCCC2)s1)c1cc(-c2ccc(Br)cc2)on1	.	/	.	.	/	/	/	/	/	/
Cc1cc(C)cc(NC(=O)c2oc3ccccc3c2COc2ccccc2)c1	.	.	.	-4.75	.	.	.	.	.	.
CCOC(=O)c1c(NCc2ccccc2)n[nH]c1C	.	.	.	.	/	/	/	/	/	/
CC1CN(S(=O)(=O)c2ccc(C(=O)Nc3nnc(-c4ccccn4)o3)cc2)CC(C)O1 (stereo not drawn)	.	.	.	.	/	/	/	/	/	/
OCC1N=C(c2ccccn2)OC1c1ccccc1 (stereo not drawn)	.	/	.	-5.8	.	.	.	.	.	0.01
O=C(COC(=O)c1cc(-c2ccccn2)nc2ccccc12)Nc1ncc(C(F)(F)F)cc1Cl	.	/	/	.	/	/	/	/	/	/
COC(=O)C1(O)CC(C(C)C)=NN1C(=O)c1ccccc1 (stereo not drawn)	/	.	.	.	/	/	/	/	/	/
COc1ccc(-c2nc(=S)c3ccc4ccccc4c3[nH]2)cc1	.	.	.	79	0.022	0.11	0.048	0.086	0.08	0.04
CCS(=O)(=O)CCSC1OC(COC(C)=O)C(OC(C)=O)C(OC(C)=O)C1OC(C)=O (stereo not drawn)	/	.	.	.	/	/	/	/	/	/
CN1C(=O)/C(=C/c2cc(C(C)(C)C)c(O)c(C(C)(C)C)c2)NC1=S	.	/	.	12	.	0.018	.	0.013	.	0.012
Cc1cccc(/C=N/n2c(-c3ccco3)n[nH]c2=S)c1	/	.	/	17	0.012	0.068	.	0.016	0.04	0.011
CCOC(=O)c1cnn(-c2ccc(Cl)cc2)c1C1CCN(C(=O)OC(C)(C)C)CC1	.	.	.	.	/	/	/	/	/	/
